Test results from ChEMBL document CHEMBL3244380, “Preparation and antitumor activity of 1-aryl-3,3-dimethyltriazene derivatives” (1977).

Tests used:
Format in all cases: functional
Conditions in all cases: TLX-5, ip, 72 h, route intraperitoneal
[1] = Antitumor activity against mouse TLX5 cells allografted in CBA/LAC mouse assessed as increase in life span at 2.5 mg/kg, ip from day 3 to 7 from tumor inoculation relative to control
In short: (§1)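 TLX5 lymphoma cells implanted subcutaneously in the inguinal region of female CBA/LAC mice. Drug given as a freshly made solution in acetone–arachis oil 10/90 (v:v), intraperitoneally once daily from day 3 to 7 after tumour inoculation. Five animals per dose level, ten controls. Read-out was %ILS over controls, with analysis of variance used for significance.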

[2] = Antitumor activity against mouse TLX5 cells allografted in CBA/LAC mouse assessed as increase in life span at 5 mg/kg, ip from day 3 to 7 from tumor inoculation relative to control; in short: as §1
[3] = Antitumor activity against mouse TLX5 cells allografted in CBA/LAC mouse assessed as increase in life span at 10 mg/kg, ip from day 3 to 7 from tumor inoculation relative to control; in short: as §1
[4] = Antitumor activity against mouse TLX5 cells allografted in CBA/LAC mouse assessed as increase in life span at 20 mg/kg, ip from day 3 to 7 from tumor inoculation relative to control; in short: as §1
[5] = Antitumor activity against mouse TLX5 cells allografted in CBA/LAC mouse assessed as increase in life span at 40 mg/kg, ip from day 3 to 7 from tumor inoculation relative to control; in short: as §1
[6] = Antitumor activity against mouse TLX5 cells allografted in CBA/LAC mouse assessed as increase in life span at 12.5 mg/kg, ip from day 3 to 7 from tumor inoculation relative to control; in short: as §1
[7] = Antitumor activity against mouse TLX5 cells allografted in CBA/LAC mouse assessed as increase in life span at 25 mg/kg, ip from day 3 to 7 from tumor inoculation relative to control; in short: as §1
[8] = Antitumor activity against mouse TLX5 cells allografted in CBA/LAC mouse assessed as increase in life span at 50 mg/kg, ip from day 3 to 7 from tumor inoculation relative to control; in short: as §1
[9] = Antitumor activity against mouse TLX5 cells allografted in CBA/LAC mouse assessed as increase in life span at 100 mg/kg, ip from day 3 to 7 from tumor inoculation relative to control; in short: as §1
[10] = Antitumor activity against mouse TLX5 cells allografted in CBA/LAC mouse assessed as increase in life span at 200 mg/kg, ip from day 3 to 7 from tumor inoculation relative to control; in short: as §1
[11] = Antitumor activity against mouse TLX5 cells allografted in CBA/LAC mouse assessed as increase in life span at 400 mg/kg, ip from day 3 to 7 from tumor inoculation relative to control; in short: as §1
[12] = Antitumor activity against mouse TLX5 cells allografted in CBA/LAC mouse assessed as increase in life span at 6.25 mg/kg, ip from day 3 to 7 from tumor inoculation relative to control; in short: as §1
[13] = Antitumor activity against mouse TLX5 cells allografted in CBA/LAC mouse assessed as increase in life span at 3.12 mg/kg, ip from day 3 to 7 from tumor inoculation relative to control; in short: as §1
[14] = Antitumor activity against mouse TLX5 cells allografted in CBA/LAC mouse assessed as increase in life span at 80 mg/kg, ip from day 3 to 7 from tumor inoculation relative to control; in short: as §1
[15] = Antitumor activity against mouse TLX5 cells allografted in CBA/LAC mouse assessed as increase in life span at 160 mg/kg, ip from day 3 to 7 from tumor inoculation relative to control; in short: as §1
[16] = Antitumor activity against mouse TLX5 cells allografted in CBA/LAC mouse assessed as increase in life span at 800 mg/kg, ip from day 3 to 7 from tumor inoculation relative to control; in short: as §1

Compound | ILS at 2.5 mg/kg [1] [%] | ILS at 5 mg/kg [2] [%] | ILS at 10 mg/kg [3] [%] | ILS at 20 mg/kg [4] [%] | ILS at 40 mg/kg [5] [%] | ILS at 12.5 mg/kg [6] [%] | ILS at 25 mg/kg [7] [%] | ILS at 50 mg/kg [8] [%] | ILS at 100 mg/kg [9] [%] | ILS at 200 mg/kg [10] [%] | ILS at 400 mg/kg [11] [%] | ILS at 6.25 mg/kg [12] [%] | ILS at 3.12 mg/kg [13] [%] | ILS at 80 mg/kg [14] [%] | ILS at 160 mg/kg [15] [%] | ILS at 800 mg/kg [16] [%]
CCCN(CCC)NC(=O)c1ccc(/N=N/N(C)C)cc1 | -3.7 | -3.7 | 0 | 20 | -32 | – | – | – | – | – | – | – | – | – | – | –
COc1ccc(/C=N/NC(=O)c2ccc(/N=N/N(C)C)cc2)c(OC)c1 | – | – | – | – | – | 1.9 | 19 | 48 | 52 | 35 | -33 | – | – | – | – | –
CN(C)/N=N/c1ccc(C(=O)N=[N+]=[N-])cc1 | – | – | – | – | – | 4.6 | 21 | 46 | 51 | -72 | – | -1 | – | – | – | –
CCNC(=S)NNC(=O)c1ccc(/N=N/N(C)C)cc1 | – | – | – | – | – | -1 | 16 | 18 | 55 | -31 | – | – | – | – | – | –
CN(C)/N=N/c1ccc(S(=O)(=O)N(C)C)cc1 | – | – | – | – | – | 0 | 7.5 | 9.4 | 34 | -36 | – | – | – | – | – | –
CN(C)/N=N/c1ccc(C(=O)N/N=C/c2ccccc2[N+](=O)[O-])cc1 | – | – | – | – | – | 44 | 40 | 49 | 51 | 57 | 59 | – | – | – | – | –
CN(C)/N=N/c1ccc(C(=O)Nn2cnnc2)cc1 | – | – | – | – | – | -1 | 32 | 47 | 49 | 28 | -14 | – | – | – | – | –
CN(C)/N=N/c1ccc(S(=O)(=O)N(CCCl)CCCl)cc1 | – | – | – | – | – | -1 | 0 | 2.9 | -3.7 | – | – | -3.7 | -3.7 | – | – | –
CCCNC(=O)NNC(=O)c1ccc(/N=N/N(C)C)cc1 | – | – | – | – | – | -1 | 10 | 61 | 44 | 49 | -44 | – | – | – | – | –
CN(C)/N=N/c1ccc(C(=O)N/N=C/c2ccc([N+](=O)[O-])cc2)cc1 | – | – | – | – | – | -1 | -1 | 8.7 | 16 | 26 | 20 | – | – | – | – | –
CN(C)/N=N/c1ccc(C(=O)NN)cc1 | – | – | 59 | 55 | 57 | – | – | – | – | – | – | – | – | 44 | -46 | –
CN(C)/N=N/c1ccc(C(N)=O)cc1 | – | – | – | – | – | 14 | 55 | 51 | 47 | 3.9 | -61 | – | – | – | – | –
CN(C)/N=N/c1ccc(C(=O)N/N=C/c2ccc(Cl)cc2)cc1 | – | – | – | – | – | 4.6 | 14 | 40 | 44 | 51 | -23 | – | – | – | – | –
CN(C)/N=N/c1ccc(C(=O)N/N=C/c2ccc(Br)cc2)cc1 | – | – | – | – | – | 7.6 | 21 | 52 | 52 | 60 | -35 | – | – | – | – | –
CN(C)/N=N/c1ccc(C(=O)N/N=C/c2ccccc2)cc1 | – | – | – | – | – | 26 | 24 | 49 | 36 | 1.8 | -26 | – | – | – | – | –
CCO/C=N/NC(=O)c1ccc(/N=N/N(C)C)cc1 | – | – | – | – | – | 13 | 30 | 43 | -27 | – | – | – | – | – | – | –
CCOc1ccc(/C=N/NC(=O)c2ccc(/N=N/N(C)C)cc2)cc1 | – | – | – | – | – | 0 | 13 | 29 | 50 | 65 | 63 | – | – | – | – | –
CN(C)/N=N/c1ccc(C(=O)NNC(O)c2ccc([N+](=O)[O-])cc2)cc1 (stereo not drawn) | – | – | – | – | – | – | 6.5 | 12 | 74 | 83 | 71 | – | – | – | – | 44
CN(C)/N=N/c1ccc(C(=O)N/N=C/c2ccc(I)cc2)cc1 | – | – | – | – | – | 11 | 15 | 40 | 54 | -38 | – | – | – | – | – | –
CN(C)/N=N/c1ccc(S(=O)(=O)Nn2cnnc2)cc1 | – | – | – | – | – | 0.9 | 4.6 | 0.9 | 4.6 | 16 | 14 | – | – | – | – | –
